Compound activity as filed in PubChem.
Only some compounds are listed: those with a hit (about 12% of all), similar ones and a draw of the others.
Dynein cargo inh: inhibitors of GR-EGFP nuclear translocation, primary screen, dynein cargo transport inhibitor project, imaging, high-content, 3617.4 mouse cells | test concentration mostly 20 µM; stimulated with dexamethasone, 1 µM; hits give low values | z-score, hits read low | hit rate 0.47% among 220,000 | AID 1381, 2008;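 active = plate z-score of nuclear minus cytoplasmic receptor signal below a set negative limit, without overly bright fluorescence or cell loss, cut at about -3.5 in these data, passing the limit was not always enough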;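 also: z-score of nuclear minus cytoplasmic ring GR-EGFP intensity difference per well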
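Buffer or medium: tet-free medium with charcoal-stripped serum / Also added: dexamethasone agonist, 1.0 µM final, for 30 min / Timing: induction 48 h, compound 1 h, agonist 30 min / Measured by: high-content fluorescence imaging after fixation / Read-out: nuclear-to-cytoplasmic GR-EGFP distribution per well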
bCat nuc transl: modulators of beta-catenin nuclear translocation, primary screen, imaging, HeLa cells, immunofluorescence, high-content; nuclear translocation activity, % at 5 µM; hit rate 0.3% among 190,000; AID 1665, 2009;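 active = nuclear translocation activity above 50% at 5 µM, with a well cell count of 50 or more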;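 also: per-cell ratio of nuclear to cytoplasmic median beta-catenin stain intensity; plate controls were DMSO negative control for no effect and GSK-3 inhibitor IX positive control for full effect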
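Test system: human HeLa cells, endogenous beta-catenin. Times: 24 h compound exposure, 37°C. Measured by: beta-catenin immunofluorescence imaging with DAPI.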
Autophagy mod: autophagy modulators in MEF cells, primary screen, imaging, high-content, MEF GFP-LC3; MEF GFP-LC3 puncta imaging; test concentration mostly 10 µM; calls only at 10 µM (by protocol); hit rate 0.98% among 190,000;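 active = percentage of spot-positive cells more than 3 SD above its plate mean, without a fluorescence outlier flag or 80% toxicity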;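 also: spot-positive cell cutoff set from DMSO-treated cells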
Lmaj promast: Leishmania major promastigote growth inhibition, primary screen; Leishmania major promastigotes, resazurin fluorescence viability; inhibition, % at 10 µM; hit rate 9% among 200,000; AID 1063, 2008; in the data active = inhibition above about 50%;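 also: promastigotes grown with compound for 44 hours at 28 °C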
MT stabilizer: microtubule stabilizers in HeLa cells, primary screen, imaging, high-content imaging; HeLa tubulin immunostaining HCS, 24 h; share of cells brighter than vehicle mean+2SD; % tubulin-high responders, % at 10 µM; hit rate 0.83% among 200,000; AID 2205, 2009;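 active = plate Z-score above 3 for both tubulin-high and condensed-nucleus cell shares, with cell loss under 80%, at 10 µM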;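 also: anti alpha tubulin signal scored within the nucleus-defined area of each cell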
CHOP inhibitor: inhibitors of CHOP promoter induction, primary screen, cell-based, unfolded protein response, luciferase reporter; hit rate 3.8% among 220,000; inhibition, % at 10 µM; AID 2732, 2010; CHO-K1 CHOP-promoter luciferase, tunicamycin-induced, 15-18 h;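 active = compounds that reduced the stress-induced luciferase reporter signal by more than about 70% of percent inhibition, limit read from the data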;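 also: 0% = tunicamycin plus vehicle and 100% = wells without tunicamycin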
An asterisk follows results filed as active; i = inactive; · = no result given; + = active, no number.

SMILES | Dynein cargo inh | bCat nuc transl | Autophagy mod | Lmaj promast | MT stabilizer | CHOP inhibitor
COc1ccc(NC(C)=O)cc1CNC(=O)COc1c(C)c(C)cc(C)c1C | 1.7 | 4 | i | 12 | 4 | 35
CCCCN(C)CC(O)Cn1cc(/C=C/C(=O)c2cccs2)c2ccccc21 (stereo unspecified) | 0.024 | -1 | i | 69* | 3 | 17
S=C(N/N=C/c1cccs1)NC1CC2CCC1C2 (stereo unspecified) | -0.56 | -1 | · | · | · | -4
Cc1nn(-c2ccccc2)c(N)c1Sc1ccc([N+](=O)[O-])cc1 | 0.28 | 0 | i | 14 | 5 | 26
O=C(CN(c1ccc(F)cc1)S(=O)(=O)c1ccc2c(c1)OCCO2)NCc1ccncc1 | -0.17 | 1 | i | 92* | 2 | 3
O=C(O)c1ccc(NS(=O)(=O)c2cc(Cl)ccc2Cl)cc1 | 0.029 | 2 | i | 95* | 5 | 10
COc1ccc(-c2csc(Nc3ccc(S(=O)(=O)Nc4cc(OC)nc(OC)n4)cc3)n2)cc1 | -0.31 | · | i | 3 | 3 | 89*
CCN(CC)S(=O)(=O)c1ccc(N2CCCC2)c(NC(=O)Cc2ccccc2)c1 | -0.039 | -1 | · | · | · | 7
Nc1nonc1-c1nc2ccccc2n1CC(=O)Nc1ccccc1 | 0.19 | 0 | · | · | · | 12
Cn1c(=S)n(CCC(=O)O)c2ccccc21 | -0.68 | -1 | i | -7 | 2 | -2
O=[N+]([O-])c1cccnc1N1CCC(c2cc(-c3ccc(Cl)cc3Cl)n[nH]2)CC1 | 1.8 | 2 | i | 12 | 2 | 92*
CC(=O)Nc1cccc(C(=O)N2CCN(Cc3ccccc3)CC2)c1 | 1.1 | -4 | i | 5 | 6 | 20
O=C(COc1ccc(Br)cc1CNC1CCCCC1)NCCc1ccccc1 | 0.071 | -10 | i | 93* | 2 | 36
COc1ccccc1NS(=O)(=O)c1cc(NC(=O)CC(C)(C)C)ccc1N1CCOCC1 | 0.36 | -1 | i | 98* | 4 | 24
CC(=O)c1sc(NC(=O)COc2ccc(C(C)C)c(C)c2)nc1C | -0.14 | 1 | i | -2 | 2 | 77*
COC12NC(=O)N(C)C1(OC)C(=O)N(C)C(=O)N2C (stereo unspecified) | -0.36 | -1 | i | -6 | 4 | 31
CC(C)CN=C(NS(=O)(=O)c1ccccc1)C(Cl)(Cl)Cl | -2.7 | 52* | i | 90* | 6 | 54
C=CCNCC(=O)N1N=C(c2ccc3ccccc3c2)CC1c1ccc(OC)cc1 (stereo unspecified) | -0.24 | -2 | + | 41 | 3 | 49
CC(C)(C)C(=O)NC(=S)NNC(=O)c1ccc(-c2ccccc2)cc1 | 0.3 | -3 | i | 97* | 5 | 92*
Cc1cccc(N2CCN(C(=O)Cn3ccc4ccccc4c3=O)CC2)c1C | 0.19 | -1 | i | 91* | 2 | 57
Cc1ccccc1NCc1ccc(O)c2ncccc12 | 0.7 | 1 | i | 100* | 3 | -33
Cn1nnnc1Sc1ncnc2scc(-c3ccc(F)cc3)c12 | -2 | -3 | i | 91* | 12 | -22
COc1ccc(-c2nnn(CC(=O)N(Cc3ccccc3Cl)C(C(=O)NCC3CCCO3)c3ccco3)n2)cc1OC (stereo unspecified) | -0.26 | 1 | i | 8 | 2 | -4
OC(C#CCCN1CCCCC1)(c1ccccc1)c1ccccc1 | -0.086 | -1 | · | · | · | 21
COC(=O)C1=C(C)Nc2c(c(=O)n(C)c(=O)n2C)C1c1ccc(Cl)cc1 (stereo unspecified) | 0.97 | · | i | -1 | 2 | 34
SMILES | Dynein cargo inh | bCat nuc transl | Autophagy mod | Lmaj promast | MT stabilizer | CHOP inhibitor
CCOC(=O)CCC(=O)Nc1ccccc1C(N)=O | 0.64 | -6 | i | 7 | 5 | 30
COC(=O)CSc1ccc(C#N)c(SCC(=O)OC)c1 | 0.09 | -1 | i | -1 | 2 | -14
CCn1ncc(/C=N\NC(=O)c2cc(-c3ccc(C)cc3C)nc3ccccc23)c1C | -0.43 | -3 | i | 30 | 44* | 5
CCOc1ccc(N=C2NC(=O)S/C2=C\c2ccc(N(C)C)cc2)cc1 | -0.46 | -1 | + | 3 | 17 | 10
CCn1c2ccccc2c2cc(Nc3cc(C)nc4ncnn34)ccc21 | -1.1 | 94* | i | 33 | 10 | ·
Cc1cc(C(=O)CSc2nc3ccccc3[nH]2)c(C)n1CC1CCCO1 (stereo unspecified) | 0.46 | -2 | i | 27 | 2 | 74*
COC(=O)c1ccc2nc(C)c(C)nc2c1 | -0.44 | 0 | i | -4 | 2 | -21
CCc1ccc(C2C(C#N)=C(N)C(C#N)(C#N)C3=CCC(C(C)(C)C)CC32)cc1 (stereo unspecified) | -2 | -3 | i | 96* | 1 | 15
COc1ccc(C(=O)C[n+]2ccc3c(c2)nc(-c2ccc(OC)cc2OC)n3C)cc1 | 0.13 | 0 | i | 87* | 3 | -9
N#CCCN1CCN(C2=NC(=O)/C(=C\c3cccs3)S2)CC1 | 0.66 | -1 | i | -11 | 2 | 29
CC(=O)n1cc(Nc2ccccc2C(=O)O)c2ccccc21 | -0.47 | -4 | i | -11 | 2 | 28
COc1cc(/C=C/C(=O)OCC(=O)NC(=O)NC23CC4CC(CC(C4)C2)C3)ccc1OCC#N | 0.58 | -5 | i | 93* | 1 | -4
COC(=O)C1=C(C)N(c2cccc(C)c2)C(=O)/C1=C\c1cccs1 | -0.98 | 1 | i | 16 | 4 | 65
O=C(N/N=C/c1cc([N+](=O)[O-])ccc1N1CCCCCC1)c1ccccn1 | 0.34 | · | i | 60* | 2 | -11
Cc1ccc2cc(S(=O)(=O)NCCCN3CCOCC3)ccc2c1 | 0.52 | -1 | i | 93* | 2 | 9
CSc1ccc(/C=N/NC(=O)c2ccccc2Cl)cc1 | 0.04 | 3 | i | 4 | 15* | -19
O=C(NCC1CCCO1)NC12CC3CC(CC(C3)C1)C2 (stereo unspecified) | -0.74 | 0 | i | -10 | 3 | 24
CCc1nc(OCCN(CC)CC)c2oc3ccccc3c2n1 | 0.24 | 0 | i | 33 | 3 | 41
CCOc1ccc(-c2nn(-c3ccccc3)cc2/C=C2\SC(=S)N(Cc3ccco3)C2=O)cc1 | -0.051 | -2 | i | -6 | 7 | -4
OC(CNCc1ccc2c(c1)OCO2)COc1ccc(F)cc1 (stereo unspecified) | -0.73 | 0 | · | · | · | 8
CC1(C)NC(=O)N(CC(O)COC2CCCCC2)C1=O (stereo unspecified) | 1.6 | -1 | i | -1 | 4 | 5
C=COC(=O)CSc1nc(-c2cccs2)ccc1C#N | -0.87 | -1 | i | -5 | 9 | ·
